Data on 7 compounds can be found in ChEMBL document CHEMBL2380291, “Synthesis, 18F-radiolabeling, and in vivo biodistribution studies of N-fluorohydroxybutyl isatin sulfonamides using positron emission tomography” (J Med Chem, 2013).

SMILES strings stand for the structures. Calls of active or inactive are those of the source. The rule behind the calls is not given here.

The target of one series is T1, Caspase-3 (Homo sapiens, UniProt P42574).
T1 sequence (P42574 whole entry): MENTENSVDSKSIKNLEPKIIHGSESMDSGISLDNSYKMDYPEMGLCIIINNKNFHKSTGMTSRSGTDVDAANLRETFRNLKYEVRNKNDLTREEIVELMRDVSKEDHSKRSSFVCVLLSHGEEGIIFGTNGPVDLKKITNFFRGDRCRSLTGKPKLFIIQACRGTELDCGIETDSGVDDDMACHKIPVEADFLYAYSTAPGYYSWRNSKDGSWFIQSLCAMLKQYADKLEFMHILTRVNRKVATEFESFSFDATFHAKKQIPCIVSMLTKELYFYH
The experiment in a line: Inhibition of human recombinant caspase-3 assessed as Ac-DEVD-AMC conversion to 7-amino-4-methylcoumarin incubated for 10 mins prior to substrate addition measured after 10 mins by spectrophotometric analysis. Put shortly: (§1)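 Recombinant caspase diluted to 0.5 unit per assay (500 pmol substrate converted in 60 min), preincubated 10 min at 37 °C in reaction buffer with inhibitor in DMSO at single final concentrations spanning 5 pM to 500 μM. Peptide substrate then added (final 10 μM) and reacted 10 min. IC50 obtained by nonlinear regression.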

Another series deals with T2, Caspase-6 (Homo sapiens) (UniProt P55212).
T2 sequence (whole entry): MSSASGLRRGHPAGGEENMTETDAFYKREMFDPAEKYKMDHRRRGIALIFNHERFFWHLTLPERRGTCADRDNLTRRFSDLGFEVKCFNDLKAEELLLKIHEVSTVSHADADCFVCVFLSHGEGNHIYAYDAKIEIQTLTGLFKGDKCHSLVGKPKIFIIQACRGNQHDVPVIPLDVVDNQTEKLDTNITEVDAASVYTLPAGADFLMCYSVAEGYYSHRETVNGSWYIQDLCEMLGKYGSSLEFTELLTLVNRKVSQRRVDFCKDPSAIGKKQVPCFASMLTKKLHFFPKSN
The experiment in a line: Inhibition of human recombinant caspase-6 assessed as Ac-VEID-AMC conversion to 7-amino-4-methylcoumarin incubated for 10 mins prior to substrate addition measured after 10 mins by spectrophotometric analysis. Put shortly:
as §1

The next series addresses T3, Caspase-1 (Homo sapiens) (UniProt P29466).
T3 sequence (whole entry): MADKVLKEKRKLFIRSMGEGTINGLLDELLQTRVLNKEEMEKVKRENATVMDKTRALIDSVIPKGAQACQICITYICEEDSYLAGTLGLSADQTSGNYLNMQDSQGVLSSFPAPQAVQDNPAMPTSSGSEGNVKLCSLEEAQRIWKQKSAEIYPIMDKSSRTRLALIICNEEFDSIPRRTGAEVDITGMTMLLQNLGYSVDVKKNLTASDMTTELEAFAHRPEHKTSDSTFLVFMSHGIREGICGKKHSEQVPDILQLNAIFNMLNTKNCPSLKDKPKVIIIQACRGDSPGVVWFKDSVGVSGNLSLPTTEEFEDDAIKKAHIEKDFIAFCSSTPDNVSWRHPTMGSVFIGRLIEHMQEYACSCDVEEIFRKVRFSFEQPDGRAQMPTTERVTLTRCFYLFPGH
The series is described as follows: Inhibition of human recombinant caspase-1 assessed as Ac-YVAD-AMC conversion to 7-amino-4-methylcoumarin incubated for 10 mins prior to substrate addition measured after 10 mins by spectrophotometric analysis. The procedure, abridged:
as §1

Another series has as its target T4, Caspase-7 (Homo sapiens, UniProt P55210).
T4 sequence (P55210 whole entry): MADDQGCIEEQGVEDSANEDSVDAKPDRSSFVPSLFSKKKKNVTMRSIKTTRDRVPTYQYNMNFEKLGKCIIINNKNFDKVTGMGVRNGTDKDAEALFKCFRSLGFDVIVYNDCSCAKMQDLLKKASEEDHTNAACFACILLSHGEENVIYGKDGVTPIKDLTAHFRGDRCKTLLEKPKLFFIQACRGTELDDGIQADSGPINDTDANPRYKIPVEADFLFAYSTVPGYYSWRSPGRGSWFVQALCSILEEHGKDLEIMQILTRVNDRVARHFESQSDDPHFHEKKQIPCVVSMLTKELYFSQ
The series is described as follows: Inhibition of human recombinant caspase-7 assessed as Ac-DEVD-AMC conversion to 7-amino-4-methylcoumarin incubated for 10 mins prior to substrate addition measured after 10 mins by spectrophotometric analysis. The procedure, abridged: as §1

The next series concerns Intestine. The series is described as follows: Biodistribution in mouse intestine at 9.8 MBq, iv after 6 to 96 mins by PET/CT analysis. The format is ADME, organism-based. The note with it: in vivo. The procedure, abridged: (§2)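 Wild-type mice given tracer by tail vein injection through a pump-driven saline flush (300 μL/min) while PET list-mode acquisition started. CT-defined 3D volumes of interest over organs transferred to coregistered PET data. Uptake expressed as percentage injected dose: counts per mL in VOI divided by total counts in mouse, times 100% ID/mL.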

Another series deals with Blood. The series is described as follows: Biodistribution in mouse blood at 9.8 MBq, iv up to 30 mins by PET/CT analysis. It is filed as ADME, organism-based. The note with it: in vivo, 0.5 h. Put shortly: as §2
Another series concerns Lung. The series is described as follows: Biodistribution in mouse lung at 9.8 MBq, iv after 36 seconds by PET/CT analysis. The format is ADME, organism-based. The conditions noted are these: in vivo, 0.01 h. Put shortly: as §2
Series [1] relates to Mus musculus. The experiment in a line: Biodistribution in mouse urinary bladder at 9.8 MBq, iv after 6 to 96 mins by PET/CT analysis. The conditions noted are these: in vivo. The format is ADME, organism-based. Put shortly:
as §2

The test system of series [2] is Mus musculus. The experiment in a line: Biodistribution in mouse gall bladder at 9.8 MBq, iv after 6 to 96 mins by PET/CT analysis. The format is ADME, organism-based. The conditions noted are these: in vivo. The procedure, abridged: as §2
The test system of the next series is Liver. The series is described as follows: Biodistribution in mouse liver at 9.8 MBq, iv after 6 mins by PET/CT analysis. The format is ADME, organism-based. The conditions noted are these: in vivo, 0.1 h. Put shortly:
as §2

The next series deals with Heart. The series is described as follows: Biodistribution in mouse heart at 9.8 MBq, iv after 36 seconds by PET/CT analysis. The format is ADME, organism-based. The note with it: in vivo, 0.01 h. Put shortly:
as §2

The test system of another series is Kidney. The series is described as follows: Biodistribution in mouse kidney at 9.8 MBq, iv after 6 mins by PET/CT analysis. The format is ADME, organism-based. The note with it: in vivo, 0.1 h. Put shortly: as §2

The term IC50 denotes the concentration that inhibits the measured activity by half. As for `COC[C@@H]1CCCN1S(=O)(=O)c1ccc2c(c1)C(=O)C(=O)N2CC[C@H](O)CO`, the figures for the IC50 on Caspase-3 and on Caspase-7 were 0.106 µM and 0.103 µM, respectively. The inhibition entry on Caspase-6 (Homo sapiens) and on Caspase-1 (Homo sapiens) was “Active” in each case.

For `COC[C@@H]1CCCN1S(=O)(=O)c1ccc2c(c1)C(=O)C(=O)N2CC[C@H](O)CF`, the IC50 at Caspase-3 worked out at 0.0233 µM; at Caspase-7 it was 0.027 µM. The inhibition result on Caspase-6 (Homo sapiens) and on Caspase-1 (Homo sapiens) was “Active” throughout.

Regarding `COC[C@@H]1CCCN1S(=O)(=O)c1ccc2c(c1)C(=O)C(=O)N2CC[C@@H](F)CO`, the figures for the IC50 at Caspase-3 and on Caspase-7 were 0.056 µM and 0.071 µM, respectively. In addition, the inhibition entry at Caspase-6 (Homo sapiens) and at Caspase-1 (Homo sapiens) was “Active” in each case.

For the compound `COC[C@@H]1CCCN1S(=O)(=O)c1ccc2c(c1)C(=O)C(=O)N2CC[C@@H](O)C[18F]`, the Drug uptake result in the series with Intestine is listed as “Active”; in the series with Blood, “Active”; in the series with Lung, 3 %ID/ml; with Mus musculus [1] it was “Active”; in the series on Mus musculus [2] it was “Active”; in the series with Liver, 12 %ID/ml. Besides, the Drug uptake in the series with Heart is 3.6 %ID/ml; in the series on Kidney, 5.2 %ID/ml.

For `COC[C@@H]1CCCN1S(=O)(=O)c1ccc2c(c1)C(=O)C(=O)N2CC[C@@H](O)CF`, the IC50 at Caspase-3 stood at 0.0259 µM; at Caspase-7, 0.296 µM. Also, the inhibition result on Caspase-6 (Homo sapiens) and at Caspase-1 (Homo sapiens) was “Active” each time.

As to `COC[C@@H]1CCCN1S(=O)(=O)c1ccc2c(c1)C(=O)C(=O)N2CC[C@H](F)CO`, the concentration for half-maximal inhibition (IC50) at Caspase-3 worked out at 0.0118 µM; at Caspase-7, 0.000951 µM. The inhibition result on Caspase-6 (Homo sapiens) and at Caspase-1 (Homo sapiens) was “Active” each time.

Regarding `COC[C@@H]1CCCN1S(=O)(=O)c1ccc2c(c1)C(=O)C(=O)N2CC[C@@H](O)CO`, the IC50 on Caspase-3 is 0.187 µM; at Caspase-7, 0.128 µM. In addition, the inhibition entry at Caspase-6 (Homo sapiens) and at Caspase-1 (Homo sapiens) was “Active” throughout.
